The record followed here is ChEMBL document CHEMBL1121601, “Synthesis and anxiolytic activity of a series of pyrazino[1,2-a][1,4]benzodiazepine derivatives” (J Med Chem, 1980).

SMILES strings stand for the structures. The source made the active and inactive calls. The calls are words filed in the database; no cut-off is given here. Bounds are passed on as bounds.

Experiment [1] can be described thus: Compound was evaluated for in vitro inhibition of histamine activated adenylate cyclase in guinea pig cerebral cortex. The format is functional, tissue-based, Cavia porcellus. The method in brief: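 Cell-free vesicle preparation from guinea pig cerebral cortex, preincubated with [³H]adenine to label the endogenous ATP pool as [³H]ATP. Test agents were then assessed for blocking histamine activation of adenylate cyclase.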

Experiment [2] has as its target GABA-A receptor; anion channel. The experiment is described as follows: Displacement of [3H]diazepam from GABA-A receptor in rat synaptosomal membranes. The format is cell membranes, Membrane. The method in brief:
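Test agents over a wide concentration range, triplicate tubes per concentration. […] IC50 for inhibition of specific binding read graphically.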

The test system of experiment [3] is Rattus norvegicus. Description: Ability to reduce the incidence of metrazole-induced seizures in rats (administered perorally or at standard dose of 30 mg/kg ); Inactive. The format is functional, organism-based. More on the design: dose 30 mg/kg.
Experiment [4] addresses Tyrosine 3-monooxygenase (Rattus norvegicus) (UniProt P04177). The experiment is described as follows: Compound was tested to block the inhibition of tyrosine hydroxylase by apomorphine at 1 uM. In outline:
(§1)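 Tyrosine hydroxylase in synaptosomes, run essentially per Bronaugh and co-workers. Percent prevention of apomorphine inhibition = (% control activity with compound + Apo − % control with Apo)/(% control with compound alone − % control with Apo) × 100.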

Experiment [5] has the same target. Description: Compound was tested to block the inhibition of tyrosine hydroxylase by apomorphine at 10 uM. The method in brief: as §1
The species entered for experiment [6] is Rattus norvegicus. The experiment is described as follows: Ability to inhibit the uptake of norepinephrine (NE) by crude synaptosomes from rat whole brain. The format is functional. In outline: (§2)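 Crude synaptosomes from rat whole brain, per Thornberg and Moore with minor changes. Incubated 5 or 15 min with L-[3H]norepinephrine (20 or 21.2 nM unless otherwise specified) or [3H]serotonin (9.2-14 nM unless otherwise specified). Test agents dissolved in ethanol; final ethanol 1% (v/v).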

The species entered for experiment [7] is Rattus norvegicus. The experiment is described as follows: Ability to inhibit the uptake of serotonin (5-HT) by crude synaptosomes from rat whole brain. The format is functional. The method in brief:
as §2

Chain of Tyrosine 3-monooxygenase (Rattus norvegicus) (P04177 whole entry): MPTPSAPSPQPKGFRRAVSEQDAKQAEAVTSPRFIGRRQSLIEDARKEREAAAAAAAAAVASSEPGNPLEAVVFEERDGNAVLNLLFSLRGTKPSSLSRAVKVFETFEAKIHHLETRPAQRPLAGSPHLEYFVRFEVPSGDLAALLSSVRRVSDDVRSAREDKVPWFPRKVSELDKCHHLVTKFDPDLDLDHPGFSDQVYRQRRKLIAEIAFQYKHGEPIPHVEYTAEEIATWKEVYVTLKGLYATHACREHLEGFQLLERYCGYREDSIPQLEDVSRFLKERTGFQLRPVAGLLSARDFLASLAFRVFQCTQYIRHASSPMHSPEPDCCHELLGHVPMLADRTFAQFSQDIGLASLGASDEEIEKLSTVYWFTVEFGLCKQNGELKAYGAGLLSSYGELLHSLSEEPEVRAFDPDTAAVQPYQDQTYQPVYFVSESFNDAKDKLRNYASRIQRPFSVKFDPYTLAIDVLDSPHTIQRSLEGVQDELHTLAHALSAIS

Take `CN1CCN2c3ccc(Cl)c(-c4ccccc4)c3CNCC2C1` (stereo not drawn): the IC50 was above 50 µM in experiment [1] and above 100 µM in experiment [2]. In the experiment on Rattus norvegicus [3], the ED50 result is “inactive”.

Molecule `O=C(CCCN1CCC(O)(c2ccc(Cl)cc2)CC1)c1ccc(F)cc1` had an inhibition in experiment [4] of 28%.

The molecule `CC(=O)N1Cc2c(ccc(Cl)c2-c2ccccc2)N2CCN(C)CC2C1` (stereo not drawn) registered an IC50 in experiment [2] above 100 µM. Besides, the ED50 entry in the experiment with Rattus norvegicus [3] is “inactive”.

Regarding `CN1CCN2c3ccc(Cl)cc3C(c3ccc(Cl)cc3)=NCC2C1` (stereo not drawn), the IC50 is above 50 µM in experiment [1] and above 100 µM in experiment [2]. Further, the ED50 result in the experiment with Rattus norvegicus [3] is “inactive”. The inhibition in experiment [5] came out at 10%.

Regarding `CN1CCN2c3ccc(Cl)cc3C(c3ccccc3Cl)=NCC2C1` (stereo not drawn), the IC50 in experiment [1] came to 30 µM; in experiment [2], 0.8 µM; in the experiment listed under Rattus norvegicus [6] it was 30 µM; in the experiment filed under Rattus norvegicus [7], 45 µM.

In the case of `CN1CCN2c3ccccc3Cc3ccccc3C2C1` (stereo not drawn) [MIANSERIN], the IC50 turned out to be 0.19 µM in experiment [1], 36 µM in the experiment listed under Rattus norvegicus [6] and 35 µM in the experiment listed under Rattus norvegicus [7].

For `CC1=NCC2CN(C)CCN2c2ccc(Cl)cc21` (stereo not drawn), the IC50 is 5 µM in experiment [1] and above 100 µM in experiment [2]. Moreover, the ED50 entry in the experiment on Rattus norvegicus [3] was “inactive”.

For `CN1CCN2c3ccc(Cl)cc3C(Cc3ccccc3)=NCC2C1` (stereo not drawn), the IC50 in experiment [1] is above 50 µM; in experiment [2] it was above 100 µM. Besides, in the experiment on Rattus norvegicus [3], the ED50 entry is “inactive”.

Turning to `CN(C)CCCN1c2ccccc2CCc2ccc(Cl)cc21` [CLOMIPRAMINE], the IC50 in experiment [1] stood at 4.4 µM; in the experiment listed under Rattus norvegicus [6], 9.5 µM; in the experiment filed under Rattus norvegicus [7], 0.75 µM.

On to `CNCCCN1c2ccccc2CCc2ccccc21` [DESIPRAMINE], for which the IC50 in experiment [1] came out at 10.5 µM; in the experiment listed under Rattus norvegicus [6] it was 0.08 µM; in the experiment listed under Rattus norvegicus [7], 6.5 µM.

For the molecule `CN1CCN2c3ccc(Cl)cc3C(c3ccccc3)=NCC2C1` (stereo not drawn), the concentration for half-maximal inhibition (IC50) in experiment [1] and in experiment [2] was 9 µM throughout. Moreover, in the experiment on Rattus norvegicus [3], the ED50 result is “inactive”.

In experiment [4], `CN1C(=O)CN=C(c2ccccc2)c2cc(Cl)ccc21` returned an inhibition of 23%.

Usually IC50 stands for the concentration needed to halve the response being measured. A high value points to a need for much substance. As a reminder, the inhibition is how much of the control response was suppressed. A lower inhibition goes with little suppression.
